Assay [1] deals with Mus musculus. The assay is described as follows: Compound was tested in vivo for narcotic antagonist activity (dose in sc, mg/kg) in mice using tail flick antagonism assay; I =inactive at 1, 10, 30 mg/kg. It counts as functional, organism-based. Also noted: dose 30 mg/kg. Put shortly: (§1)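 Mouse tail-flick antagonism assay against morphine, with the test compound given subcutaneously and doses in mg/kg. It was run by an outside laboratory (Medical College of Virginia).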

For assay [2], the system named is Mus musculus. The assay is described as follows: Compound was tested in vivo for narcotic agonist activity (dose in sc, mg/kg) in mice using phenylquinone assay. It counts as functional.
Assay [3] relates to Mus musculus. Kind of assay: Compound was tested in vivo for narcotic agonist activity (dose in sc, mg/kg) in mice using tail flick assay. The assay is classed as functional. A general note: Thermal pain tests record how soon the animal reacts.
Assay [4] concerns Mus musculus. The assay is described as follows: Compound was tested in vivo for narcotic agonist activity (dose in sc, mg/kg) in mice using hot plate assay. The assay is classed as functional. The essentials: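 Mouse hot-plate test for narcotic agonist activity with subcutaneous dosing. Values are in mg/kg with 95% confidence limits.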
In assay [5] the test system is Mus musculus. The assay is described as follows: Compound was tested in vivo for narcotic agonist activity (dose in sc, mg/kg) in mice using hot plate assay; I = Inactive at 1,10, 30 mg/kg. The assay is classed as functional, organism-based. More on the design: dose 30 mg/kg.
Assay [6] deals with Mus musculus. The assay is described as follows: Compound was tested in vivo for narcotic agonist activity (dose in sc, mg/kg) in mice using phenylquinone assay. It counts as functional.
The test system of assay [7] is Mus musculus. Kind of assay: Compound was tested in vivo for narcotic agonist activity (dose in sc, mg/kg) in mice using tail flick assay. It counts as functional.
For assay [8], the system named is Mus musculus. Kind of assay: Compound was tested in vivo for narcotic antagonist activity (dose in sc, mg/kg) in mice using tail flick antagonism assay; I = Inactive at 1,10, 30 mg/kg. The assay is classed as functional, organism-based. Also noted: dose 30 mg/kg. Put shortly: as §1
Assay [9] relates to Mus musculus. Kind of assay: Compound was tested in vivo for narcotic agonist activity (dose in sc, mg/kg) in mice using phenylquinone assay; I = Inactive at 1,10, 30 mg/kg. The assay is classed as functional, organism-based. More on the design: dose 30 mg/kg.
Assay [10] concerns Mus musculus. The assay is described as follows: Compound was tested in vivo for narcotic antagonist activity (dose in sc, mg/kg) in mice using tail flick antagonism assay. It counts as functional. Put shortly: as §1
Assay [11] concerns Mus musculus. The assay is described as follows: Compound was tested in vivo for narcotic agonist activity (dose in sc, mg/kg) in mice using tail flick assay; I = Inactive at 1,10, 30 mg/kg. The assay is classed as functional, organism-based. Also noted: dose 30 mg/kg.

The source made the active and inactive calls. The rule behind the calls is not given here.

Consider `CN1CC[C@]23c4c5ccc(O)c4O[C@H]2[C@@H](O)C=C[C@H]3[C@H]1C5` [MORPHINE], for which, in the assay with Mus musculus [1], the outcome was inactive. For the same compound, the Activity with Mus musculus [2] is listed as 0.23; in the assay on Mus musculus [3], 5.8; in the assay on Mus musculus [4], 1.3.
As to `CN1c2ccc(O)cc2[C@]2(C)CCN[C@H]12`, the outcome in the assay with Mus musculus [5] was inactive.
`CN1CC[C@@]2(C)c3cc(O)ccc3N(C)[C@@H]12`: the values for the Activity with Mus musculus [6], in the assay on Mus musculus [7] and with Mus musculus [4] were 0.7, 2.3 and 1.6, respectively. Also, the outcome in the assay with Mus musculus [8] was inactive.
As to `C=CCN1CC[C@]23c4c5ccc(O)c4O[C@H]2C(=O)CC[C@@]3(O)[C@H]1C5` [NALOXONE], the outcome with Mus musculus [5], with Mus musculus [9] and in the assay with Mus musculus [11] was inactive. This compound also showed an Activity in the assay with Mus musculus [10] of 0.03.
For the compound `CN1CC[C@]2(C)c3cc(O)ccc3N(C)[C@H]12`, the outcome in the assay on Mus musculus [5], with Mus musculus [8] and in the assay on Mus musculus [11] was inactive. For the same compound, the Activity in the assay with Mus musculus [6] worked out at 2.3.

These data come from ChEMBL document CHEMBL1123272, “Comparison of (-)-eseroline with (+)-eseroline and dihydroseco analogues in antinociceptive assays: confirmation of rubreserine structure by X-ray analysis” (1986).
